In ChEMBL document CHEMBL1144664, “Design, synthesis, and SAR of new pyrrole-oxindole progesterone receptor modulators leading to 5-(7-fluoro-3,3-dimethyl-2-oxo-2,3-dihydro-1H-indol-5-yl)-1-methyl-1H-pyrrole-2-carbonitrile (WAY-255348)” (J Med Chem, 2008):
Active and inactive are the calls of the source. No cut-off for these calls is given here.

Tests used:
[1] = target: T1, Mineralocorticoid receptor (Homo sapiens) (UniProt P08235); assay: Agonist activity at human MR ligand binding domain receptor expressed in african green monkey COS7 cells by Gal4 hybrid assay; assay type: cell-based; conditions: COS-7
T1 sequence (whole entry): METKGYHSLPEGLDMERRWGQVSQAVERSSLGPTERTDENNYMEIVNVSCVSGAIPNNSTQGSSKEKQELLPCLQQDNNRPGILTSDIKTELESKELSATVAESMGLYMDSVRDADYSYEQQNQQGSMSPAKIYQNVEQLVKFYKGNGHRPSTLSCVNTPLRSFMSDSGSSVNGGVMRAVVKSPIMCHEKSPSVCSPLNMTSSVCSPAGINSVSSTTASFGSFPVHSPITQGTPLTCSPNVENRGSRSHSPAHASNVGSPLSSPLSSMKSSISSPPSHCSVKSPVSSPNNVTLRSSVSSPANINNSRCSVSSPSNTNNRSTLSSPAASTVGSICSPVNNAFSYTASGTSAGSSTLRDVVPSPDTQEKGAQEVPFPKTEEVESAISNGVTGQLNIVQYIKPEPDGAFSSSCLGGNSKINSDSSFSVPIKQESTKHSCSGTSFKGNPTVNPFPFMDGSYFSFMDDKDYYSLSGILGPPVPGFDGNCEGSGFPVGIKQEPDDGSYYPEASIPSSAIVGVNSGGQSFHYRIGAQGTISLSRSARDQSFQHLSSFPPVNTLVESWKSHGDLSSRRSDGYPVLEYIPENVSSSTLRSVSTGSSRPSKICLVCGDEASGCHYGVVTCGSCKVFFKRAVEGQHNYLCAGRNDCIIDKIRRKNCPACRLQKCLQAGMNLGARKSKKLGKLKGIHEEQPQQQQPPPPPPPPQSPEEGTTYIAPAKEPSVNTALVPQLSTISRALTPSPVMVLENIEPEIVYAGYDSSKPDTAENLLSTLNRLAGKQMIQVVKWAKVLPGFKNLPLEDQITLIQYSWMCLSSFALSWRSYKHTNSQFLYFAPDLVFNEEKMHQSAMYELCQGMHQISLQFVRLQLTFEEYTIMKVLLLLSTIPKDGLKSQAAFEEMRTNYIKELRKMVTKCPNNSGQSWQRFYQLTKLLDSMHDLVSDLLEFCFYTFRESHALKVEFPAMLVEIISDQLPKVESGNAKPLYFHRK
In short: (§1)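 Gal4-steroid receptor LBD fusion plasmid plus GAL4_UAS (5 copies, E1b TATA)-luciferase reporter, 50 ng/well each, transfected 16 h into COS-7 cells grown in phenol red-free DMEM with 10% charcoal/dextran-treated FBS. Compound treatment 20 h, then luciferase read-out. Antagonist mode uses 3 nM aldosterone (hMR) or 5 nM 17β-estradiol (hER). Values are the average of at least duplicate determinations.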

Estrogen receptor = target: T2, Estrogen receptor (Homo sapiens, UniProt P03372); assay: Antagonist activity at human ER ligand binding domain expressed in african green monkey COS7 cells in presence of 17-beta-estradiol by Gal4 hybrid assay; assay type: cell-based, COS-7; in short: as §1
T2 sequence (P03372 whole entry): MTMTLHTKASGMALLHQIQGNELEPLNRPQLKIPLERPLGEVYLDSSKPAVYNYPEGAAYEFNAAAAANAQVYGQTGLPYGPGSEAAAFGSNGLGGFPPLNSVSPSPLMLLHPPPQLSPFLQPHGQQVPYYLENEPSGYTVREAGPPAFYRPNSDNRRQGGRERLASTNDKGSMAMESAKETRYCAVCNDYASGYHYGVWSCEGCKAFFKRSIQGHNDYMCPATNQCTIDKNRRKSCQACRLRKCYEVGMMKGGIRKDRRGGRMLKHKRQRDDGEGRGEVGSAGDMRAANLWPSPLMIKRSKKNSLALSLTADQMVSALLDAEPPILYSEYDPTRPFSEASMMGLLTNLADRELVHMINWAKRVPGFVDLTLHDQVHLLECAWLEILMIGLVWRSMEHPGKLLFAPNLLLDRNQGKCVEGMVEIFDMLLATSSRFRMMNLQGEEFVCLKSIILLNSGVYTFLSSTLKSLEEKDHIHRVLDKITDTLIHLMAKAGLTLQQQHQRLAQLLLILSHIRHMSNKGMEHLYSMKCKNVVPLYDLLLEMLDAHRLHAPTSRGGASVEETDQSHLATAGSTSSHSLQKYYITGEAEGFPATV

Androgen receptor = target: T3, Androgen receptor (Homo sapiens, UniProt P10275)
T3 sequence (P10275 whole entry): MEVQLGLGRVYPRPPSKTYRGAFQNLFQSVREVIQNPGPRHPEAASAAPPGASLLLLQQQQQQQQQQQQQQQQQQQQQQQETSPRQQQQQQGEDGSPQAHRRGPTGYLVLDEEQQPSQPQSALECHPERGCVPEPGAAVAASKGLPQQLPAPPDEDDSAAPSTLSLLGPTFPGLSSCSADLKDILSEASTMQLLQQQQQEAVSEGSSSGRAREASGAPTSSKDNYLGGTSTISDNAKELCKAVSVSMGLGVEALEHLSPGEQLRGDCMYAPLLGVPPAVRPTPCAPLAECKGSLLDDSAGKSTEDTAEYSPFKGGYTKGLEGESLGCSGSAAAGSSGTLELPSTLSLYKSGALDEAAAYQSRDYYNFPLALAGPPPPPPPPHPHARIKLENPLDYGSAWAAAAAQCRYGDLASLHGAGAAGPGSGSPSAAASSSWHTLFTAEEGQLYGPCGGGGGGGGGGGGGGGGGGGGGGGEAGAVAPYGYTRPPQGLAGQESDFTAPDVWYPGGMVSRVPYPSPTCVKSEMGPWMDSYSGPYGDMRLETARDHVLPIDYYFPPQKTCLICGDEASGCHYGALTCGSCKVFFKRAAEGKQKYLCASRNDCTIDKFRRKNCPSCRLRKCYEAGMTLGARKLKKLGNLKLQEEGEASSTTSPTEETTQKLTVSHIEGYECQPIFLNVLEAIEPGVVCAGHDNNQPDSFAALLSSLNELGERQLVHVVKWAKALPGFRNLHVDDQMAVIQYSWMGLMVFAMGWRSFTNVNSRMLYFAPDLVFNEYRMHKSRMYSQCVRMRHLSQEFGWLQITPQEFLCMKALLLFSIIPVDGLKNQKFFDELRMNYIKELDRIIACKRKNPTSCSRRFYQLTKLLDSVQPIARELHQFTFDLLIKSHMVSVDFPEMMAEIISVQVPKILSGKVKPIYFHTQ

[2] = target: T4, Estrogen receptor (Homo sapiens) (UniProt P03372); assay: Agonist activity at human ER ligand binding domain expressed in african green monkey COS7 cells by Gal4 hybrid assay; assay type: cell-based; conditions: COS-7; in short: as §1
T4 sequence (whole entry): T2 sequence (P03372 whole entry)

[3] = target: T5, Mineralocorticoid receptor (Homo sapiens, UniProt P08235); assay: Antagonist activity at human MR ligand binding domain expressed in african green monkey COS7 cells in presence of aldosterone by Gal4 hybrid assay; assay type: cell-based, COS-7; in short: as §1
T5 sequence (P08235 whole entry): T1 sequence (whole entry)

Glucocorticoid receptor = target: T6, Glucocorticoid receptor (Homo sapiens, UniProt P04150); assay: Antagonist activity at human GR ligand binding domain expressed in african green monkey COS7 cells in presence of Dexamethasone by Gal4 hybrid assay; assay type: cell-based, COS-7
T6 sequence (P04150 whole entry): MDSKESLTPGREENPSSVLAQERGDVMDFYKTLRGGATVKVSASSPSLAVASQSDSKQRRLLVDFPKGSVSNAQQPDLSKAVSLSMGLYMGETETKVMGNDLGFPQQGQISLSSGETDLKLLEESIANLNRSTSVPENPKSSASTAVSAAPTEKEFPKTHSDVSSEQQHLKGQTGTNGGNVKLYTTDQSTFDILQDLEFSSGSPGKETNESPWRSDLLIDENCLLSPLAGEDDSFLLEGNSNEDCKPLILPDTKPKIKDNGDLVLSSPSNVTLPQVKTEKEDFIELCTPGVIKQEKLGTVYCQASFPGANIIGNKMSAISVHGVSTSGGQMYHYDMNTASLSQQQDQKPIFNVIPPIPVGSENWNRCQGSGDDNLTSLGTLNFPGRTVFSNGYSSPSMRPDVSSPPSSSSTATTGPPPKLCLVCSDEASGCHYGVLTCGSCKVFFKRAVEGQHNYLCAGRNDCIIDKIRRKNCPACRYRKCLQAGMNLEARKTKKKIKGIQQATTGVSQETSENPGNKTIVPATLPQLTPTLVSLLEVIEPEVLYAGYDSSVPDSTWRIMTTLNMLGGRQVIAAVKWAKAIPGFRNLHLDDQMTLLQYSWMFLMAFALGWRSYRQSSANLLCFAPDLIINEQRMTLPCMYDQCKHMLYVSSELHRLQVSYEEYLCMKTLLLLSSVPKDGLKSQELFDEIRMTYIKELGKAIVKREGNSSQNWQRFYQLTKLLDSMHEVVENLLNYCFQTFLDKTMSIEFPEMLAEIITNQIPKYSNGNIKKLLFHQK

Question: What does the source list for `COC[C@]1(OC)CC[C@H]2[C@@H]3CCC4=CC(=O)CCC4=C3[C@@H](c3ccc(/C=N/O)cc3)C[C@@]21C` [ASOPRISNIL]?
Answer: Activity [1]: inactive; IC50 (Estrogen receptor): 1900 nM; IC50 (Androgen receptor): 6.1 nM; Activity [2]: inactive; IC50 [3]: 1600 nM; IC50 (Glucocorticoid receptor): 85 nM
